Assay [1] deals with MOLT-4. The assay can be described thus: Compound was evaluated for inhibition of [3H]methotrexate uptake into MOLT-4 cells. In kind it is functional, cell-based. The note with it: Homo sapiens.
Assay [2] concerns the target GAR transformylase (Sus scrofa). The assay can be described thus: In vitro inhibition of hog liver GAR transformylase with (6R)-10-formyl-FH4 as cofactor.
For the next assay, the system named is MCF7. Description: In vitro inhibition of growth of MCF-7 human breast adenocarcinoma using 72 hours continuous exposure. In kind it is functional, cell-based. The procedure, abridged:
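ATCC MCF-7 cells grown in RPMI 1640 with 10 nM calcium leucovorin as folate source, 10% dialyzed fetal calf serum, penicillin, streptomycin and sodium pyruvate (110 μg/mL). Cells seeded at 15000/well, preincubated 24 h at 37 °C, then exposed 72 h (37 °C, 5% CO2), triplicate per concentration. Growth read by MTT reduction, formazan dissolved in DMSO, A570 (reference 750 nm), against a cell-number standard curve.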

Assay [3] has as its system MOLT-4. Description: In vitro inhibitory activity against MOLT-4 T-cell leukemia cell AICAR transformylase. In kind it is functional, cell-based, Homo sapiens. The note with it: for IC50: Homo sapiens, MOLT-4.

In general, IC50 refers to the point on the concentration scale where inhibition reaches its midpoint. High values mean weaker potency in that assay, low ones greater potency in that assay. As usually defined, the Inhibition is the change of the read-out against control, counted positive when it falls.

Structures are written as SMILES.

Regarding `Nc1nc(N)c(CCCNc2ccc(C(=O)N[C@@H](CCC(=O)O)C(=O)O)cc2)c(O)n1`, the IC50 turned out to be 1.2 µM with MOLT-4 [1] and 3 µM in assay [2].
In the case of `COc1cc(C(=O)NC(CCC(=O)O)C(=O)O)ccc1NCCCc1c(N)nc(N)nc1O` (stereo unspecified), the IC50 in the assay with MCF7 came to 5 µM; in the assay with MOLT-4 [1], 1 µM.
For the compound `Cc1cc(C(=O)NC(CCC(=O)O)C(=O)O)ccc1NCCCc1c(N)nc(N)nc1O` (stereo unspecified), the IC50 stood at 0.25 µM with MCF7 and 1.3 µM in the assay with MOLT-4 [1].
Turning to `Nc1nc(N)c(CCCNc2ccc(C(=O)NC(CCC(=O)O)C(=O)O)c(Cl)c2)c(O)n1` (stereo unspecified), the IC50 with MCF7 stood at 0.115 µM; in the assay with MOLT-4 [3] it was 182 µM; in the assay with MOLT-4 [1] it was 0.7 µM.
On to `Nc1nnc(C2CCN(c3ccc(C(=O)NC(CCC(=O)O)C(=O)O)cc3)C2=O)c(O)n1` (stereo unspecified), for which the IC50 with MCF7 and in the assay with MOLT-4 [1] was greater than 100 µM throughout.
Regarding `Nc1nc(N)c(CCCCc2ccc(C(=O)N[C@@H](CCC(=O)O)C(=O)O)cc2)c(=O)[nH]1` [DIDEAZAACYCLOTETRAHYDROFOLIC ACID], the values for the IC50 in the assay on MCF7 and in the assay with MOLT-4 [1] were 0.061 µM and 0.9 µM, respectively.
With `Nc1nc(N)c(CCCNc2ccc(C(=O)NC(CCC(=O)O)C(=O)O)c(F)c2)c(O)n1` (stereo unspecified), the IC50 with MCF7 was 0.033 µM; with MOLT-4 [3], 79.3 µM; with MOLT-4 [1], 0.7 µM.
Turning to `Nc1ncnc(O)c1CCCNc1ccc(C(=O)NC(CCC(=O)O)C(=O)O)cc1` (stereo unspecified), the values for the IC50 in the assay with MCF7 and in the assay on MOLT-4 [1] were greater than 50 µM and 2 µM, respectively. The Inhibition in the assay with MOLT-4 [3] came out at 26%.
Consider `Nc1nc(N)c(CCCCNc2ccc(C(=O)NC(CCC(=O)O)C(=O)O)cc2)c(O)n1` (stereo unspecified), for which the IC50 stood at 5 µM in the assay with MCF7 and 1.5 µM in the assay on MOLT-4 [1].
As for `Nc1nc(N)c(CCCNc2ccc(C(=O)NC(CCC(=O)O)C(=O)O)cc2F)c(O)n1` (stereo unspecified), the IC50 is 0.063 µM in the assay with MCF7, 133 µM in the assay on MOLT-4 [3] and 1 µM in the assay with MOLT-4 [1].
As to `Nc1nc(O)c2c(n1)NCC(CCc1ccc(C(=O)NC(CCC(=O)O)C(=O)O)cc1)C2` (stereo unspecified), the figures for the IC50 with MCF7 and in the assay on MOLT-4 [1] were 0.018 µM and 1.5 µM, respectively.
For the compound `Nc1nc(N)c(CCCSc2ccc(C(=O)NC(CCC(=O)O)C(=O)O)cc2)c(O)n1` (stereo unspecified), the IC50 in the assay on MCF7 amounted to 0.023 µM; in the assay with MOLT-4 [3], 25.8 µM; with MOLT-4 [1] it was 0.8 µM.
As to `Nc1nc(N)c(CCCOc2ccc(C(=O)NC(CCC(=O)O)C(=O)O)cc2)c(O)n1` (stereo unspecified), the IC50 worked out at 0.085 µM with MCF7 and 1.1 µM in the assay with MOLT-4 [1].

Values taken from ChEMBL document CHEMBL1125435, “Synthesis and biological activity of open-chain analogues of 5,6,7,8-tetrahydrofolic acid--potential antitumor agents” (J Med Chem, 1992).
